Measurements taken from ChEMBL document CHEMBL4052630, “Design, synthesis and evaluation of scutellarein-O-acetamidoalkylbenzylamines as potential multifunctional agents for the treatment of Alzheimer's disease” (Eur J Med Chem, 2017).
Activity calls are given as the source filed them. The calls are words filed in the database; no cut-off is given here.

Columns and labels:
[1] = target: T1, Acetylcholinesterase (Rattus norvegicus, UniProt P37136); experiment: Inhibition of rat cortex homogenate AChE using acetylthiocholine iodide as substrate after 15 mins in presence of BuChE inhibitor iso-OMPA by Ellman's method
T1 sequence (P37136 whole entry): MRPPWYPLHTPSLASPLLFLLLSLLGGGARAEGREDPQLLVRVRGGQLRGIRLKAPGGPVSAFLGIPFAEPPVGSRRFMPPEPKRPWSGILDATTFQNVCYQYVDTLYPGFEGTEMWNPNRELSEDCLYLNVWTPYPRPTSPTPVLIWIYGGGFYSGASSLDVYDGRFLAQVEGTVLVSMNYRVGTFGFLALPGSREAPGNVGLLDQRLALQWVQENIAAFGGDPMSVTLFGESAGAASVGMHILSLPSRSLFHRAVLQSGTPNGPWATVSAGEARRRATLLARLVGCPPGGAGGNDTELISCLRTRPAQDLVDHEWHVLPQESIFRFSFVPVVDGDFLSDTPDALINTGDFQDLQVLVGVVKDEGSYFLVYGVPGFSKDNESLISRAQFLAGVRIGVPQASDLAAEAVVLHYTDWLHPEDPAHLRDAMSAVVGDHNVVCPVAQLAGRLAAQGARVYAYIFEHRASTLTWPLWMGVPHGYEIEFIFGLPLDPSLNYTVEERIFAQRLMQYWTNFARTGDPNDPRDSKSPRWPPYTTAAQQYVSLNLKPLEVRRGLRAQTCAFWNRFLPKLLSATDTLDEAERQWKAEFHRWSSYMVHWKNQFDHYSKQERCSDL

[2] = Inhibition of rat serum BuChE using butyrylthiocholine iodide as substrate after 15 mins by Ellman's method; assay type: ADME
[3] = target: Acetylcholinesterase (Electrophorus electricus, UniProt O42275); experiment: Inhibition of electric eel AChE using acetylthiocholine iodide as substrate after 15 mins by Ellman's method
Chain of Acetylcholinesterase (Electrophorus electricus, UniProt O42275) (O42275 whole entry): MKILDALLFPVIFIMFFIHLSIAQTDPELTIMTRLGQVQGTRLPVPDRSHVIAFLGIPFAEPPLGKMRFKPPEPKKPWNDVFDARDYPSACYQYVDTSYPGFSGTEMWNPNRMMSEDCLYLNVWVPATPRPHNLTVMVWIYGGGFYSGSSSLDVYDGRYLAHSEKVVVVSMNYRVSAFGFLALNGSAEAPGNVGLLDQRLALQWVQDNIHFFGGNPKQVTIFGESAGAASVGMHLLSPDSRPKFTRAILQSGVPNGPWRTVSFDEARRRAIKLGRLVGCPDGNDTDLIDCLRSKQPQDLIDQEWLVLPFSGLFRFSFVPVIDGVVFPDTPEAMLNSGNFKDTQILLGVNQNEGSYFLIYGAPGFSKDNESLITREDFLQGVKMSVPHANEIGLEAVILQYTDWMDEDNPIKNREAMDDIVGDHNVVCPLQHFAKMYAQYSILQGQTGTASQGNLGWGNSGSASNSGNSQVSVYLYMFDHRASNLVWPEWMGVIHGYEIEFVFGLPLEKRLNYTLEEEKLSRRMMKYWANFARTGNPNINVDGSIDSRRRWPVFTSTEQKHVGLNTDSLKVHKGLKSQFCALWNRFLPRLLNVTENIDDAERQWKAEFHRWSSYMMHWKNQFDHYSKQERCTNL

[4] = target: T2, Acetylcholinesterase (Homo sapiens, UniProt P22303); experiment: Inhibition of human erythrocyte AChE using acetylthiocholine iodide as substrate after 15 mins by Ellman's method
T2 sequence (P22303 whole entry): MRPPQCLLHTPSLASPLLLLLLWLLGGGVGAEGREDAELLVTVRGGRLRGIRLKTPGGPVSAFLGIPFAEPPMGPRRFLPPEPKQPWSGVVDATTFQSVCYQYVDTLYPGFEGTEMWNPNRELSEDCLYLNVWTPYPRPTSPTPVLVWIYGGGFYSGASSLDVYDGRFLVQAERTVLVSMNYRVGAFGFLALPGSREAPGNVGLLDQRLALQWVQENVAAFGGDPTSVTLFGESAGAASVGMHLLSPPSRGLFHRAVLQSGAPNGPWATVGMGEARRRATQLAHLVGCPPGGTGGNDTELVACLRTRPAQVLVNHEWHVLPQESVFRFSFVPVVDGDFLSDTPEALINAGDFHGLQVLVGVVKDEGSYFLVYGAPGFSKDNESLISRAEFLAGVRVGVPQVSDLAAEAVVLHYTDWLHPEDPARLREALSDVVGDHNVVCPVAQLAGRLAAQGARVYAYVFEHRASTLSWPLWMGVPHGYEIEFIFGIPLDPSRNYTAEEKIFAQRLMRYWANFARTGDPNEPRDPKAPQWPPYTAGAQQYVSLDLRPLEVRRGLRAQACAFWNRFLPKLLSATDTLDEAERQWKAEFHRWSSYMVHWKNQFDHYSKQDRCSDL

[5] = Metal chelating activity assessed as compound-Al3+ complex formation by measuring shift in maximum absorption wavelength at 37.5 uM after 30 mins by UV-vis spectrophotometric method
In short: (§1)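 UV absorption scanned from 200 to 600 nm after 30 min at room temperature in methanol. Compound and each metal salt (CuCl2, ZnCl2, AlCl3, FeSO4) were at 37.5 µM final. Spectra compared with and without metal.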

[6] = Metal chelating activity assessed as compound-Zn2+ complex formation by measuring shift in maximum absorption wavelength at 37.5 uM after 30 mins by UV-vis spectrophotometric method; in short: as §1
[7] = Metal chelating activity assessed as compound-Fe2+ complex formation by measuring shift in maximum absorption wavelength at 37.5 uM after 30 mins by UV-vis spectrophotometric method; in short: as §1
[8] = target: T2, Acetylcholinesterase; experiment: Inhibition of human erythrocyte AChE induced amyloid beta (1 to 40) aggregation at 25 uM after 24 hrs by ThT-based fluorometric method relative to control
In short: (§2)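 HFIP-pretreated Aβ1-40 (230 µM final) co-incubated 24 h at room temperature with human AChE (2.3 µM; Aβ/AChE 100:1) ± compound in sodium phosphate buffer pH 8.0. Then 5 µM thioflavin T in glycine-NaOH pH 8.5 was added and read at ex 446/em 490 nm. Triplicate. % inhibition calculated from fluorescence with/without inhibitor, each minus its blank (Aβ alone, AChE alone, Aβ+inhibitor).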

[9] = target: Amyloid-beta precursor protein (Homo sapiens) (UniProt P05067); experiment: Inhibition of amyloid beta (1 to 42) (unknown origin) self aggregation at 12.5 uM after 24 hrs by ThT-based fluorometric method relative to control
Chain of Amyloid-beta precursor protein (Homo sapiens) (P05067 whole entry): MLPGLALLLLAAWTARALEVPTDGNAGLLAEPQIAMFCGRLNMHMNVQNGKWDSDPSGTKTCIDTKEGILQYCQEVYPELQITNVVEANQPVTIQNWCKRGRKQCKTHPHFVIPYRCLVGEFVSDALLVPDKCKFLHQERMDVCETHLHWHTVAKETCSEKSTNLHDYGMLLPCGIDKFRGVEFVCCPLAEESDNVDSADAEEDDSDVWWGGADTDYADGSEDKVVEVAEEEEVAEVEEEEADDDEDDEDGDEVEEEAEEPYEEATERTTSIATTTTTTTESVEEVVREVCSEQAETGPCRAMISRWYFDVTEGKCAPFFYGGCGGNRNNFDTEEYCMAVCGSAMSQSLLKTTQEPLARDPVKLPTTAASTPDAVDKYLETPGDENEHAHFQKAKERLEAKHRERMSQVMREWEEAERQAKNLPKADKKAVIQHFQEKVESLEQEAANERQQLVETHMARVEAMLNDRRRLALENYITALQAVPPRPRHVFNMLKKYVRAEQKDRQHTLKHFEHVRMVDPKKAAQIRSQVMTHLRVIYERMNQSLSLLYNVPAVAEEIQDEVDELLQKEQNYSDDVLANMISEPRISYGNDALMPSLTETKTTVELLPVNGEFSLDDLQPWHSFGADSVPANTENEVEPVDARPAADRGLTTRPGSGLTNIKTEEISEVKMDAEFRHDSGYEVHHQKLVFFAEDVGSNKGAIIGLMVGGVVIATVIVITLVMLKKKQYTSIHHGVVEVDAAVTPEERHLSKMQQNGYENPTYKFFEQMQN
In short: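 Aβ1-42 (25 µM final) incubated 24 h at 37 °C with or without compound (1-50 µM) in 50 mM phosphate buffer pH 7.4. Thioflavin T (5 µM in glycine-NaOH pH 8.5) then added, fluorescence read at ex 446/em 490 nm. Inhibition = (1-IFi/IFc)×100 after background subtraction. Run in triplicate.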

[10] = Metal chelating activity assessed as inhibition of Cu2+ induced amyloid beta (1 to 42) aggregation at 25 uM after 24 hrs by ThT-based fluorometric method relative to control
In short: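 Aβ1-42 (25 µM) with Cu2+ (25 µM, one equivalent) in 20 mM HEPES pH 6.6 with NaCl, incubated 24 h at 37 °C ± compound (25 µM). Then 5 µM thioflavin T in glycine-NaOH pH 8.5 was added and read at ex 446/em 490 nm. Triplicate. % inhibition relative to no-compound control.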

[11] = Cytotoxicity against human SH-SY5Y cells assessed as cell viability at 100 uM after 24 hrs by MTT assay relative to control; assay type: cell-based; details: read-out: Activity
In short: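 SH-SY5Y cells grown in DMEM with 10% FBS at 37 °C, 5% CO2, seeded 4 × 10^4 cells/well and incubated 24 h. Compounds given at 1, 10 and 100 µM (1% DMSO final) for 24 h. MTT (5 mg/ml) added for 4 h, cells lysed overnight in DMF/SDS, absorbance read at 590 nm against control. Three independent experiments.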

[12] = test system: PC-12; experiment: Neuroprotective activity against H2O2-induced cell injury in rat PC12 cells assessed as cell viability at 10 uM preincubated for 24 hrs followed by incubation with H2O2 for 2 hrs measured after 24 hrs by MTT assay (reference value: 43.9%); assay type: functional; details: read-out: Activity
In short: (§3)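 PC12 cells in phenol-red-free DMEM with 10% FCS, plated at 10^5 cells/well. Cells preincubated 24 h with compound (1.0 or 10.0 µM; dissolved in 2% DMSO, diluted in PBS), then exposed to H2O2 100 µM for 2 h. Medium replaced; viability assessed 24 h later by MTT (4 h, 37 °C), lysis in DMF/SDS, A590.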

[13] = test system: PC-12; experiment: Neuroprotective activity against H2O2 induced cell injury in rat PC12 cells assessed as cell viability at 1 uM preincubated for 24 hrs followed by incubation with H2O2 for 2 hrs measured after 24 hrs by MTT assay (reference value: 43.9%); assay type: functional; details: read-out: Activity; in short: as §3
[14] = target: T2, Acetylcholinesterase; experiment: Inhibition of human erythrocyte AChE induced amyloid beta (1 to 40) aggregation after 24 hrs by ThT-based fluorometric method; in short: as §2
[15] = test system: PC-12; experiment: Neuroprotective activity against H2O2 induced cell injury in rat PC12 cells assessed as increase in cell viability preincubated for 24 hrs followed by incubation with H2O2 for 2 hrs measured after 24 hrs by MTT assay; assay type: functional, cell-based; in short: as §3
[16] = test system: Mus musculus; experiment: Reversal of scopolamine-induced memory impairment in po dosed Kunming mouse assessed as increase in step-down latency time administered 60 mins prior to training trial followed by scopolamine challenge at 30 mins post dose measured 24 hrs after training trial by passive avoidance test; assay type: functional, organism-based
In short: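 Kunming mice, 18–22 g, six weeks old, either sex; 10 per group. Oral dosing 1 h before training (test compound 3.67, 7.33, 22 mg/kg; donepezil 5.0 mg/kg), scopolamine 3 mg/kg i.p. 30 min later. Training: 0.5 mA, 2 s foot shock on stepping off the block. Step-down latency measured 24 h later. Mean ± SEM.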

[17] = Solubility of the compound in water; assay type: physicochemical; details: buffer

CCN(CCCCNC(=O)COc1ccc(-c2cc(=O)c3c(O)c(OC)c(OC)cc3o2)cc1)Cc1ccccc1OC
IC50 [1]: 51 nM
IC50 [2]: > 500 µM
IC50 [3]: 15.9 µM
IC50 [4]: 39 nM
Activity [5]: Active
Activity [6]: inactive
Activity [7]: inactive
inhibition [8]: 32.7%
inhibition [9]: 43.6%
inhibition [10]: 43.4%
viability at 24 h, 100 µM [11]: 82.4%
viability at 10 µM [12]: 82.7%
viability at 1 µM [13]: 67.6%
inhibition [14]: Dose-dependent effect
Activity [15]: Dose-dependent effect
Activity [16]: Dose-dependent effect
solubility [17]: Insoluble
